≈ marks a conversion by molar mass, not a printed value. Blank lines part the entries; values can stand above or below the compound they belong to. Calls of active or inactive are those of the source. No cut-off for these calls is given here.
Legend:
Escherichia coli [1] = experiment: Antibacterial activity against Escherichia coli B cultured in Jensen's minimal media assessed as growth inhibition by turbidimetric analysis; assay type: functional, organism-based
Procedure, shortened: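 E. coli B, grown overnight in Jensen's minimal medium, was subcultured at 37° with shaking to 70% T. 1 ml of culture was added to 8 ml Jensen's broth (pH 7) plus 1 ml compound in 10% Me2SO. Five concentrations (dilution series 1–0.1) and a 1% Me2SO control were run. Turbidity was monitored with agitation. Log A vs time gave % inhibition, and IC50 came from log concentration–probability plots.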

[2] = Half life of the compound in 5% Me2SO-Jensen's minimal media at 0.7 to 2 X 10^-4 M at pH 7 by spectrophotometric analysis; assay type: physicochemical
Procedure, shortened: (§1)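 Solvolysis was run at 37 ± 0.5° in Jensen's minimal medium at pH 7.0 with 5% Me2SO final, starting from 0.7–2.0 × 10^-4 M compound. Absorbance was followed at a preselected wavelength. Benzofuran concentration was calculated every half hour from substrate and product extinction coefficients. Data were fitted to a first-order rate law, with a 95% confidence range on the rate constant.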

[3] = Ratio of antibacterial activity against Escherichia coli B cultured in Jensen's minimal media to antibacterial activity against Escherichia coli Br cultured in Penassay broth; assay type: functional
[4] = Stability of the compound in aqueous solution; assay type: physicochemical; conditions: buffer; procedure, shortened: as §1
Enterococcus faecalis = experiment: Antibacterial activity against Streptococcus faecalis after 6 hrs by turbidimetric analysis; assay type: functional
Procedure, shortened: (§2)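 Overnight Penassay broth culture adjusted to 60% transmittance, diluted 10 ml into 900 ml broth; 4.5 ml inoculum added to 0.5 ml compound in 10% Me2SO. Nine-step dilution series (1 to 0.031), four replicates each, with positive and negative controls. Incubation at 37°, stationary except P. aeruginosa. Turbidity read at 660 nm after 6 hr. MIC taken as the lowest concentration giving >90% T.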

Escherichia coli [5] = experiment: Antibacterial activity against nitrofuran reductase-deficient Escherichia coli Br 207 after 6 hrs by turbidimetric analysis; assay type: functional; conditions: Br 207, 6 h; procedure, shortened: as §2
Escherichia coli [6] = experiment: Antibacterial activity against Escherichia coli B after 6 hrs by turbidimetric analysis; assay type: functional; procedure, shortened: as §2
Klebsiella pneumoniae [7] = experiment: Antibacterial activity against Klebsiella pneumoniae after 6 hrs by turbidimetric analysis; assay type: functional; procedure, shortened: as §2
Escherichia coli [8] = experiment: Antibacterial activity against Escherichia coli Br cultured in Penassay broth assessed as effect on lag time after 9 hrs by turbidimetric analysis; assay type: functional, organism-based
Procedure, shortened: (§3)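 Cultures in Penassay broth at 37° with compound added from 10% Me2SO and monitored at 660 nm every 20 min for 9 hr after inoculation. For each concentration, the log A660 vs time plot was extrapolated to A = 0.05. Time from inoculation to that point was taken as the lag time, which was then plotted against concentration.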

Pseudomonas aeruginosa = experiment: Antibacterial activity against Pseudomonas aeruginosa after 6 hrs by turbidimetric analysis; assay type: functional; procedure, shortened: as §2
Staphylococcus aureus [9] = experiment: Antibacterial activity against Staphylococcus aureus after 6 hrs by turbidimetric analysis; assay type: functional; procedure, shortened: as §2
Escherichia coli [10] = experiment: Antibacterial activity against Escherichia coli Br after 6 hrs by turbidimetric analysis; assay type: functional; procedure, shortened: as §2
Providencia rettgeri = experiment: Antibacterial activity against Proteus rettgeri after 6 hrs by turbidimetric analysis; assay type: functional; procedure, shortened: as §2
Proteus mirabilis = experiment: Antibacterial activity against Proteus mirabilis after 6 hrs by turbidimetric analysis; assay type: functional; procedure, shortened: as §2
[11] = Half life of the compound in 40% Me2SO-Jensen's minimal media at 0.7 to 2 X 10^-4 M at pH 6 by spectrophotometric analysis; assay type: physicochemical
Escherichia coli [12] = experiment: Antibacterial activity against Escherichia coli Br assessed as decrease in viability at 7.7 X 10^-5 M after 2 hrs; assay type: functional, organism-based
Escherichia coli [13] = experiment: Antibacterial activity against Escherichia coli Br cultured in Penassay broth assessed as time required for growth suppression at 4.4 X 10^-5 M compound added in late log phase of growth by turbidimetric analysis; assay type: functional
Staphylococcus aureus [14] = experiment: Antibacterial activity against Staphylococcus aureus cultured in Penassay broth assessed as effect on lag time after 9 hrs by turbidimetric analysis; assay type: functional, organism-based; procedure, shortened: as §3
[15] = Half life of the compound in 10% Me2SO-Jensen's minimal media at 0.7 to 2 X 10^-4 M at pH 6 by spectrophotometric analysis; assay type: physicochemical
Escherichia coli [16] = experiment: Antibacterial activity against Escherichia coli Br cultured in Penassay broth assessed as time required for growth suppression at 4.4 X 10^-5 M compound added in early log phase of growth by turbidimetric analysis; assay type: functional
[17] = Half life of the compound in 5% Me2SO-Jensen's minimal media at 0.7 to 2 X 10^-4 M at pH 6 by spectrophotometric analysis; assay type: physicochemical
Klebsiella pneumoniae [18] = experiment: Antibacterial activity against Klebsiella pneumoniae cultured in Penassay broth assessed as effect on lag time after 9 hrs by turbidimetric analysis; assay type: functional, organism-based; procedure, shortened: as §3
[19] = Half life of the compound in 20% Me2SO-Jensen's minimal media at 0.7 to 2 X 10^-4 M at pH 6 by spectrophotometric analysis; assay type: physicochemical
Escherichia coli [20] = experiment: Antibacterial activity against Escherichia coli B cultured in Jensen's minimal media assessed as growth inhibition by turbidimetric analysis in presence of vitamin-free casamino acids and tryptophan; assay type: functional, organism-based
Procedure, shortened: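 Same minimal-medium turbidity assay with E. coli B: a 70% T culture was mixed with compound in Me2SO in Jensen's broth (pH 7) and read with agitation. Vitamin-free casamino acids (1.2 g/l) and tryptophan (200 mg/l) were added to the minimal broth.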

Escherichia coli [21] = experiment: Antibacterial activity against Escherichia coli B cultured in Jensen's minimal media assessed as growth inhibition at < 2 X 10^-5 M by turbidimetric analysis; assay type: functional, organism-based

SMILES: Cc1oc2c([N+](=O)[O-])cccc2c1C(N)=O
growth inhibition (GI) (Escherichia coli [1]): inactive

SMILES: Cc1cc2cccc([N+](=O)[O-])c2o1
growth inhibition (GI) (Escherichia coli [1]): inactive

SMILES: Cc1oc2ccc([N+](=O)[O-])cc2c1[N+](=O)[O-]
half-life [2]: 0.89 h
Ratio [3]: >10
Stability [4]: Unstable

MIC (Enterococcus faecalis): 50 mg/L (≈ 252 µM)
MIC (Escherichia coli [5]): 18.7 mg/L (≈ 94.4 µM)
MIC (Escherichia coli [6]): 5 mg/L (≈ 25.2 µM)
MIC (Klebsiella pneumoniae [7]): 10 mg/L (≈ 50.5 µM)
MIC (Pseudomonas aeruginosa): > 100 mg/L
MIC (Staphylococcus aureus [9]): 5 mg/L (≈ 25.2 µM)
MIC (Escherichia coli [10]): 5 mg/L (≈ 25.2 µM)
MIC (Providencia rettgeri): > 100 mg/L
MIC (Proteus mirabilis): 50 mg/L (≈ 252 µM)
SMILES: NC(=O)N/N=C/c1ccc([N+](=O)[O-])o1 [NITROFURAZONE]
Activity (Escherichia coli [8]): inactive

half-life [2]: 1.48 h
Stability [4]: Unstable
SMILES: Cc1oc2c(C(F)(F)F)cccc2c1[N+](=O)[O-]
Ratio [3]: >10

half-life [2]: 1.91 h
Stability [4]: Unstable
SMILES: Cc1oc2c(C(N)=O)cccc2c1[N+](=O)[O-]
Ratio [3]: >10

SMILES: Cc1oc2c([N+](=O)[O-])cccc2c1[N+](=O)[O-]
MIC (Enterococcus faecalis): 3.75 mg/L (≈ 16.9 µM)
MIC (Escherichia coli [5]): 1.87 mg/L (≈ 8.42 µM)
MIC (Escherichia coli [6]): 1.87 mg/L (≈ 8.42 µM)
half-life [2]: 1.37 h
MIC (Klebsiella pneumoniae [7]): 5 mg/L (≈ 22.5 µM)
half-life [11]: 1.51 h
Activity (Escherichia coli [8]): Active
MIC (Pseudomonas aeruginosa): > 10 mg/L
Ratio [3]: >10
MIC (Staphylococcus aureus [9]): 2.5 mg/L (≈ 11.3 µM)
Activity (Escherichia coli [12]): inactive
Stability [4]: Unstable
Time (Escherichia coli [13]): 3 h
Activity (Staphylococcus aureus [14]): Active
half-life [15]: 1.95 h
Time (Escherichia coli [16]): 6 h
MIC (Escherichia coli [10]): 1.87 mg/L (≈ 8.42 µM)
MIC (Providencia rettgeri): 7.5 mg/L (≈ 33.8 µM)
half-life [17]: 2.1 h
Activity (Klebsiella pneumoniae [18]): Active
MIC (Proteus mirabilis): 6.25 mg/L (≈ 28.1 µM)
half-life [19]: 1.78 h

SMILES: Cc1oc2c([N+](=O)[O-])cccc2c1Br
growth inhibition (GI) (Escherichia coli [1]): inactive

half-life [2]: 3.34 h
Stability [4]: Unstable
SMILES: Cc1oc2ccccc2c1[N+](=O)[O-]
Ratio [3]: >10

Stability [4]: Unstable
SMILES: Cc1oc2c(Br)cccc2c1[N+](=O)[O-]
Ratio [3]: >10

SMILES: Cc1cc2cccc(Br)c2o1
growth inhibition (GI) (Escherichia coli [1]): inactive

half-life [2]: 2.88 h
Stability [4]: Unstable
SMILES: Cc1oc2c(NC(=O)C(F)(F)F)cccc2c1[N+](=O)[O-]
growth inhibition (GI) (Escherichia coli [20]): inactive
growth inhibition (GI) (Escherichia coli [21]): inactive

SMILES: Cc1oc2c([N+](=O)[O-])cccc2c1C#N
growth inhibition (GI) (Escherichia coli [1]): inactive

SMILES: Cc1oc2c([N+](=O)[O-])cccc2c1C(=O)O
growth inhibition (GI) (Escherichia coli [1]): inactive

SMILES: Cc1cc2cccc(N)c2o1
growth inhibition (GI) (Escherichia coli [1]): inactive

From ChEMBL document CHEMBL3272219, “Chemistry and antibacterial activity of nitrobenzofurans” (J Med Chem, 1976)
